Screening results from PubChem BioAssay.
TAAR1 antag – human TAAR1 antagonists, primary screen, Fluo-8 calcium fluorescence, CHO RD-HGA16 cells; Trace amine-associated receptor 1 (Homo sapiens), Q96RJ0; antagonist; inhibition, % at 3 µM; 1.5% of 360,000 active; AID 624466, 2012;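 active = inhibition above a per-plate cutoff, the mean inhibition of test compounds on that plate plus 3 SD, cut at about 49% in these data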;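 note: 0% = DMSO plus EC80 beta-PEA response and 100% = DMSO alone without agonist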
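Assay system: CHO-derived RD-HGA16 cells stably expressing human TAAR1 plus Gα16. Timing: 140 s kinetic read after compound, 140 s after agonist. Technique: kinetic Fluo-8 calcium fluorescence measurement. Measure: % inhibition of agonist calcium response.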
TMEM16A inh – TMEM16A chloride channel inhibitors, primary screen, cell-based, HTS. HEK293 TMEM16A/YFP iodide influx fluorescence, ionomycin. normalized B-score (activity score, 25-100; higher = stronger inhibition) at 10 µM. 1.2% of 310,000 active. Anoctamin-1 (Mus musculus), Q8BHY3;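 active = ratio plate-corrected score three or more library SD toward inhibition, starting fluorescence score within five deviations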;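 note: score derived from kinetic fluorescence span divided by baseline fluorescence per well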
Target sequence (Q8BHY3 whole entry, looked up): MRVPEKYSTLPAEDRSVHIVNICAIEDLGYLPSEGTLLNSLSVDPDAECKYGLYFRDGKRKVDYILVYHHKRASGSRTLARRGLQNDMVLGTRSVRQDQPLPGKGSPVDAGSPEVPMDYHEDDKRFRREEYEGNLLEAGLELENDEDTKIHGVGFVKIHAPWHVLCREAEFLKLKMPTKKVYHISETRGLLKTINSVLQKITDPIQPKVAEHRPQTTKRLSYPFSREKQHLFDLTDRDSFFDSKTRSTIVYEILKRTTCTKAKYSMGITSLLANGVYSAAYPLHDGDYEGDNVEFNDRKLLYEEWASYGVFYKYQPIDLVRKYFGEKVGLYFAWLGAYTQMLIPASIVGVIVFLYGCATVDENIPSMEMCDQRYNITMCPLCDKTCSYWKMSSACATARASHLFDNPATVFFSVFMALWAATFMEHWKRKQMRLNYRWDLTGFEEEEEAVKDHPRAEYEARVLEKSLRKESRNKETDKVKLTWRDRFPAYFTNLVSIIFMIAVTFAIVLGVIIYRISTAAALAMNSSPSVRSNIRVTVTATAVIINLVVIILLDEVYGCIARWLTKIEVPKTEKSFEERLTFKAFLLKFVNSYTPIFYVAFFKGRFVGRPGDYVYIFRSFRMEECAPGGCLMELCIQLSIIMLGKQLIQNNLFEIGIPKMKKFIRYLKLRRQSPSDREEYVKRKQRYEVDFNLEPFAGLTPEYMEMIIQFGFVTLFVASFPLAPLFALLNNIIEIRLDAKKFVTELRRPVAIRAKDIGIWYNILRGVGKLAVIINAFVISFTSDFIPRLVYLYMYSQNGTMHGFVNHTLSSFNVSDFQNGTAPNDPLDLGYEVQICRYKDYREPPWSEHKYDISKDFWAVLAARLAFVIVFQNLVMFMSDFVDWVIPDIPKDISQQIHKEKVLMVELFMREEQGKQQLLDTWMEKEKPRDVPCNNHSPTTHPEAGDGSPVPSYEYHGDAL
CRFR2-BP antag – antagonists of CRF-BP/CRF-R2 complex, primary screen, cell-based, HEK293, calcium dye fluorescence, uHTS; CRF-induced calcium fluorescence; inhibition, % at 11.8 µM; 0.59% of 350,000 active;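 active = inhibition of the ligand-induced calcium signal above about 50% at the single tested concentration, limit read from the data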
ANO1 activ – TMEM16A chloride channel activators or potentiators, primary screen, cell-based, HTS; HEK293 TMEM16A/YFP-H148Q/I152L, iodide quench fluorescence; hits give low values; AID 623877, 2012; 0.3% of 340,000 active; Anoctamin-1 (Mus musculus), Q8BHY3; B-score at 10 µM;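 active = fluorescence-ratio B-score plate-corrected deviation score at least 3 library SD below zero, with starting fluorescence score within 5 deviations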;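 note: channel opened by trigger with iodide after compound preincubation; score built on the fluorescence ratio of max minus min over baseline; more negative score means more quench and so TMEM16A activation or potentiation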
TAAR1 ag – human TAAR1 agonists, primary screen, Fluo-8 calcium fluorescence, CHO RD-HGA16 cells; Trace amine-associated receptor 1 (Homo sapiens), Q96RJ0; activation, % at 3 µM; 0.99% of 360,000 active; vehicle wells 0%, saturating PEA agonist 100%;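 active = activation above the mean activation of all test compounds in the run plus 3 SD, cut at about 38% in these data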
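Test system: RD-HGA16 (CHO) cells co-expressing Gα16 and hTAAR1 | Doses: Single dose, 3 µM | Schedule: 17-24 h seeding, 75 min 37 °C dye, 30 min RT | Evaluation: % activation from peak over basal fluorescence ratio, DMSO-to-PEA scaled | Technique: Kinetic Fluo-8 calcium fluorescence | Benchmarks: Low control DMSO, high control PEA (EC100)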
CRFBP-R2 agonist – agonists of CRF-BP/CRF-R2 complex, primary screen, cell-based, HEK293, calcium dye fluorescence, uHTS. 0.46% of 350,000 active. activation, % at 13.2 µM. calcium dye fluorescence (FLIPR); percent of saturating CRF peptide response. CRF-binding protein / CRF receptor 2 complex (human);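 active = activation of at least 50%, plus an integration ratio under a set limit after plate pattern correction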;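 note: plate controls were neutral control wells without compound for no effect and CRF at EC100 for full effect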
Numbers without * were called inactive; i = inactive; x = no result given. Most compounds without a hit are left out; they make up all but 3.9% or so of the library.

SMILES	TAAR1 antag	TMEM16A inh	CRFR2-BP antag	ANO1 activ	TAAR1 ag	CRFBP-R2 agonist
O=[N+]([O-])c1cccc(NC(=S)NCCc2ccccc2)c1	23	100*	27	i	10	12
O=C(c1nc2ccc(Cl)cn2c1CN1CCC[C@H]1CO)N1CCCCCCC1	-11	i	10	i	2	1
COc1ccc(C(CCN2CCOCC2)c2c(OC)cc(OC)c3c(-c4ccccc4)cc(=O)oc23)cc1 (configuration not stated)	5	x	-16	i	40*	8
COc1ccc(OC)c(N/C=C/C(=C(C#N)C#N)N(C)C)c1	10	i	-8	i	7	-2
COCCn1c(-c2ccc(F)cc2)nc2cccnc21	4	i	2	i	-1	-2
O=C(NCc1cccs1)c1csc([C@@H]2O[C@H](CO)[C@H](O)[C@H](O)[C@H]2O)n1	-32	x	x	x	2	x
CC(C)(C)c1ccc(OCC(=O)NNC(=S)NC(=O)c2ccco2)c(Br)c1	-8	25*	-42	-9*	6	39
COc1ccc(-c2cccc(CCC(=O)N3CCN(c4cc(C)ccc4C)CC3)c2)cc1	42	x	1	x	1	2
CCOC(=O)c1c(-c2ccccc2)csc1NC(=O)/C(C#N)=C/c1ccc(O)c(OC)c1	45	i	-216	i	29	198*
O=C(O)CC1=C(O)C(=O)N(c2ccccc2)C1c1ccc(Br)cc1 (configuration not stated)	-3	i	7	-13*	4	2
O=c1[nH]c2ccc(S(=O)(=O)Nc3ccc(Cl)cc3)cc2[nH]1	-11	i	0	i	1	-3
COc1cc(C=Nc2c(C)cc(C)cc2C)ccc1OC(C)=O	9	i	51*	i	11	-1
CCS(=O)(=O)Nc1cccc(C2=NN(S(C)(=O)=O)C(c3ccccc3)C2)c1 (configuration not stated)	5	i	1	-9.7*	15	-1
O=C1/C(=C\c2c(NCCOCCO)nc3ccccn3c2=O)SC(=S)N1Cc1ccco1	62*	i	-97	i	41*	102*
CCCCn1nc(C(=O)NC2CCCCCC2)c2ccccc2c1=O	-19	x	-38	i	3	-1
COc1ccc(CNC(=S)N/N=C(/C)c2ccccc2)cc1	15	25*	-3	i	2	0
COc1cc(NC(=O)c2ccc3c(c2)C(=O)N(CCC(C)C)C3=O)c(C(=O)O)cc1OC	4	i	51*	i	0	10
O=C(O)c1ccc(NC(=O)c2cn(-c3ccccc3)nc2-c2ccc(F)cc2)cc1	59*	i	-31	i	5	0
CC1CCCC(C)N1C(=O)COC(=O)c1cccs1 (configuration not stated)	-5	x	62*	i	3	0
CCOC(=O)C(Sc1n[nH]c(N)n1)c1ccccc1 (configuration not stated)	2	25*	2	i	4	1
Cc1cc(C(=O)OCC(=O)NCc2ccc(Cl)cc2)c(C)o1	9	i	7	i	3	-2
Cc1cc(CSc2ccccc2)ccc1NC(=O)c1cccc([N+](=O)[O-])c1	49*	i	4	i	6	0
C[C@H](CO)N1C[C@H](C)[C@H](CN(C)C(=O)Nc2ccc(F)cc2)OCc2cnnn2CCCC1=O	-11	x	0	x	2	-1
COc1ccccc1N=C1NC(=O)/C(=C/c2ccc(N(C)C)cc2)S1	44	i	-86	i	20	79*
COc1ccc(OCC(O)CNCCOc2ccccc2OC)c(C(C)(C)C)c1 (configuration not stated)	12	i	-20	i	50*	-1
SMILES	TAAR1 antag	TMEM16A inh	CRFR2-BP antag	ANO1 activ	TAAR1 ag	CRFBP-R2 agonist
O=C(NC1CCCCC1)C(c1ccccn1)N(C(=O)c1csnn1)C1CCCCC1 (configuration not stated)	19	i	10	i	0	-1
CC1=NNC(=O)/C1=C\c1cn(-c2ccccc2)nc1-c1ccc(F)cc1	x	x	-45	-6.2*	x	26
COc1ccc(C2CC(c3cccs3)=NN2c2ccc(C=O)cc2)cc1 (configuration not stated)	46	i	-127	x	21	109*
CC(C)(C)C1CCc2onc(C(=O)Nc3cnn(Cc4ccc(F)cc4)c3)c2C1 (configuration not stated)	-26	i	7	i	3	0
CCCCOc1ccc(/C=C/C(=O)N(CC)CC(=O)Nc2ccc3c(c2)OCCO3)cc1OC	-1	i	6	i	1	1
CCOC(=O)Oc1ccc2c(=O)c(Oc3cc(C)cc(C)c3)coc2c1	11	i	10	i	11	11
CCOC(=O)c1ccc(-n2cccc2/C=C2\NC(=O)NC2=O)cc1	51*	x	9	i	16	-1
Cc1nc2c(C(=O)NCc3ccccc3Cl)c[nH]n2c(=O)c1Cl	-28	i	17	i	4	0
CCCN(CCC)S(=O)(=O)c1ccc(C(=O)Nc2nnc(-c3cccc(OC)c3)o2)cc1	-13	25*	-86	i	17	100*
O=C(Nc1ccccc1)c1ccc(-c2ccccc2)s1	39	i	7	i	38*	-1
Cc1cc(OCC(=O)NNC(=O)CCc2ccccc2)ccc1Br	-4	i	-6	i	1	1
O=C(CCNC(=O)c1ccc([N+](=O)[O-])cc1)Nc1cccc(S(=O)(=O)N2CCOCC2)c1	-10	x	9	i	1	1
CC(OC(=O)c1ccccc1Oc1ccccc1)C(=O)NC1CC1 (configuration not stated)	-14	i	13	i	10	-1
CN(CCc1cnn(C)c1)Cc1cn[nH]c1-c1ccc(-c2ccccc2)cc1	x	i	-23	-5.6*	x	1
NC(=O)NCC(c1ccccc1)C1CCCCC1 (configuration not stated)	-10	i	-18	i	4	1
CC1CCN(C(=O)COC(=O)c2ccc3c(c2)C(=O)N(Cc2ccco2)C3=O)CC1	-21	x	3	i	2	0
C/C(=N\NC(=O)c1ccccc1NC(=O)c1ccc(Cl)cc1)c1ccncc1	-2	i	72*	i	5	1
